Assay results taken from ChEMBL document CHEMBL1129268 (J Med Chem, 1996).

How the values were obtained:
[1] = target: T1, Metabotropic glutamate receptor 2 (Homo sapiens, UniProt Q14416); test: Agonistic activity at mGlu2 receptor expressed in CHO cells; type: functional, cell-based
In short: (§1)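 CHO cells expressing the receptor were kept at 37 °C in DMEM with 2 mM glutamine, 1% proline and 10% dialyzed FCS, and plated 2 days before assay. Cells were incubated 10 min in PBS with ligand, 10 µM forskolin and 1 mM IBMX, and cAMP was measured by RIA. Agonism is inhibition of forskolin-induced cAMP versus buffer-only control.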

[2] = target: T2, Metabotropic glutamate receptor 1 (Homo sapiens, UniProt Q13255); test: Agonistic activity at mGlu1-alpha receptor expressed in CHO cells; type: functional, cell-based
[3] = target: T3, Metabotropic glutamate receptor 6 (Homo sapiens, UniProt O15303); test: Agonistic activity at mGlu6 receptor expressed in CHO cells; type: functional, cell-based; in short: as §1
[4] = target: Glutamate receptor ionotropic, AMPA (Rattus norvegicus, UniProt P19490+P19491+P19492+P19493); test: Agonistic activity at Ionotropic glutamate receptor AMPA of rat brain membrane using [3H]AMPA as radioligand; type: functional
[5] = target: T3, Metabotropic glutamate receptor 6; test: Agonist activity of the compound at Metabotropic Excitatory Amino acid Receptors Expressed in CHO cells. mGlu6; type: functional, cell-based
In short: (§2)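 CHO cells expressing mGlu2, mGlu4a or mGlu6, seeded 2 days before assay. Incubated 10 min in PBS with ligand, 10 µM forskolin and 1 mM IBMX. […] EC50 from dose-response, mean ± SEM of at least two independent experiments.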

[6] = target: T2, Metabotropic glutamate receptor 1; test: Agonist activity of the compound at Metabotropic Excitatory Amino acid Receptors Expressed in CHO cells. mGlu1-alpha; type: functional, cell-based
In short: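 CHO cells stably expressing mGlu1α, seeded 2 days before assay and labelled with [3H]inositol (1 µCi/mL) for 24 h. Ligand in PBS-LiCl for 20 min; total [3H]inositol mono-, bis- and trisphosphates by ion-exchange chromatography, fold over buffer-only control. EC50 from dose-response, mean ± SEM of at least two independent experiments.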

Glutamate NMDA receptor [7] = test: Agonistic activity at NMDA receptor of rat brain membrane using [3H]MK-801 as radioligand; type: functional
In short: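 Rat brain membranes were prepared per Ransom and Stec. [3H]MK-801 binding was run on fully stimulated membranes, with incubation lengthened to 4 h.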

Glutamate NMDA receptor [8] = test: The compound was evaluated for agonist activity at NMDA receptor in rat cortical wedge preparation; type: functional
In short: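 Rat cortical wedge under superfusion. Test and standard compounds were dissolved in the superfusion medium, and the potential difference between the recording and reference electrodes was charted.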

[9] = target: Glutamate receptor ionotropic, kainate; test: The compound was evaluated for agonist to competitive inhibition of radioligand ([3H]- kainic acid ) at Ionotropic glutamate receptor kainate; type: functional
[10] = target: T1, Metabotropic glutamate receptor 2; test: Agonist activity of the compound at Metabotropic Excitatory Amino acid Receptors Expressed in CHO cells. mGlu2; type: functional, cell-based
In short: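 CHO cells expressing mGlu2, mGlu4a or mGlu6, seeded 2 days before assay. Incubated 10 min in PBS with ligand, 10 µM forskolin and 1 mM IBMX. EC50 from dose-response, mean ± SEM of at least two independent experiments.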

[11] = target: T4, Metabotropic glutamate receptor 4 (Homo sapiens, UniProt Q14833); test: Agonistic activity at mGlu4a receptor expressed in CHO cells; type: functional, cell-based; in short: as §1
[12] = target: T4, Metabotropic glutamate receptor 4; test: Agonist activity of the compound at Metabotropic Excitatory Amino acid Receptors Expressed in CHO cells. mGlu4a; type: functional, cell-based; in short: as §2

T1 sequence (Q14416 whole entry): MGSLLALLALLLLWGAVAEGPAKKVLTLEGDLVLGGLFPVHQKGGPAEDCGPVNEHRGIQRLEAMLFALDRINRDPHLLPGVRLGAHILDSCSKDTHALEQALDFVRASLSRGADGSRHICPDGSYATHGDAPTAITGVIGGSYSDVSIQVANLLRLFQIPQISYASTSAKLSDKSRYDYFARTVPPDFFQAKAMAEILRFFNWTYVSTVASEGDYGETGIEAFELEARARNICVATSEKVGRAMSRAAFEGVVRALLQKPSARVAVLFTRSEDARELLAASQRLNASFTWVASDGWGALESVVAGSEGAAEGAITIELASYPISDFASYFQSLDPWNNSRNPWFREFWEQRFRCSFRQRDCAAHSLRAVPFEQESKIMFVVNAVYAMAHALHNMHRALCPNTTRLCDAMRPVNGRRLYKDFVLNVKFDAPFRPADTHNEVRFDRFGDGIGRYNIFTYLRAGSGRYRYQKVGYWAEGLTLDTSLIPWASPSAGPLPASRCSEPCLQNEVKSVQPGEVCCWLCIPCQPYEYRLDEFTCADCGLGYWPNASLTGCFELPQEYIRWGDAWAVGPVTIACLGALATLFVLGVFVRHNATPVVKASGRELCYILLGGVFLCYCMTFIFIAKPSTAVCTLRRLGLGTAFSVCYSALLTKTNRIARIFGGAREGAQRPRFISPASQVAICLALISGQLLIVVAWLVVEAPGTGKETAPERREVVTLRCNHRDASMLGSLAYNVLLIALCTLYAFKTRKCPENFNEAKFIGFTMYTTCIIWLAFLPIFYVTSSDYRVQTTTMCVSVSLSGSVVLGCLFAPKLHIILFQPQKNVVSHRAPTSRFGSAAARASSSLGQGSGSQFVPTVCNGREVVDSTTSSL
T2 sequence (Q13255 whole entry): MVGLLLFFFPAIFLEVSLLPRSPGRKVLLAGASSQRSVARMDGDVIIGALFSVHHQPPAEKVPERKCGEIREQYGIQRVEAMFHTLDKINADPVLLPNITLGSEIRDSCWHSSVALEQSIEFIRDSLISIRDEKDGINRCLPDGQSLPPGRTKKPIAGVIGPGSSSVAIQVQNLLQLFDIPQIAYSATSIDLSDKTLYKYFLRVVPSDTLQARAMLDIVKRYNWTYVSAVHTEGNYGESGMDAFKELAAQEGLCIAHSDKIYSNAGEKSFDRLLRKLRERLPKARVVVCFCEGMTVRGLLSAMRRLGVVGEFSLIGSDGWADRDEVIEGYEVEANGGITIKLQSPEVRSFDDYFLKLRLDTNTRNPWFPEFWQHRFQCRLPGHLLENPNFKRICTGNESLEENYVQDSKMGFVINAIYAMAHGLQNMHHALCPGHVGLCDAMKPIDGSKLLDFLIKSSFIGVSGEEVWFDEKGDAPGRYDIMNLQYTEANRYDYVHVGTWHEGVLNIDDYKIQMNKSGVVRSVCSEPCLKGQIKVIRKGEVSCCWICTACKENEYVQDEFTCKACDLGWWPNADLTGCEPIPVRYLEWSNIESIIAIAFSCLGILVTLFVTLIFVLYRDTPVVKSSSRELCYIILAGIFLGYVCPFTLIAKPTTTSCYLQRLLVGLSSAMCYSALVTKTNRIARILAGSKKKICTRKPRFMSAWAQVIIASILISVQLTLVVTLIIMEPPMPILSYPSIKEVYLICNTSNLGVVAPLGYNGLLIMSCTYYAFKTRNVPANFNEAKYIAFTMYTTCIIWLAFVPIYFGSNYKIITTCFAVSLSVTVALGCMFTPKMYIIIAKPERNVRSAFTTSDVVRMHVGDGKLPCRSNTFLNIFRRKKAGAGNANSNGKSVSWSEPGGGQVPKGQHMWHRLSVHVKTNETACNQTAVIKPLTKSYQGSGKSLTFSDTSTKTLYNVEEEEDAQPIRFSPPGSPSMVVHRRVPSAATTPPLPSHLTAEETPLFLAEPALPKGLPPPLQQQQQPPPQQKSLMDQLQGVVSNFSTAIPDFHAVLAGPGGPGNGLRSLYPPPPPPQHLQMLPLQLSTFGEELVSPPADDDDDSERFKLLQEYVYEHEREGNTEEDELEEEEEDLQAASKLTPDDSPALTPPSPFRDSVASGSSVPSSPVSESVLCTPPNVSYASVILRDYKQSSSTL
T3 sequence (O15303 whole entry): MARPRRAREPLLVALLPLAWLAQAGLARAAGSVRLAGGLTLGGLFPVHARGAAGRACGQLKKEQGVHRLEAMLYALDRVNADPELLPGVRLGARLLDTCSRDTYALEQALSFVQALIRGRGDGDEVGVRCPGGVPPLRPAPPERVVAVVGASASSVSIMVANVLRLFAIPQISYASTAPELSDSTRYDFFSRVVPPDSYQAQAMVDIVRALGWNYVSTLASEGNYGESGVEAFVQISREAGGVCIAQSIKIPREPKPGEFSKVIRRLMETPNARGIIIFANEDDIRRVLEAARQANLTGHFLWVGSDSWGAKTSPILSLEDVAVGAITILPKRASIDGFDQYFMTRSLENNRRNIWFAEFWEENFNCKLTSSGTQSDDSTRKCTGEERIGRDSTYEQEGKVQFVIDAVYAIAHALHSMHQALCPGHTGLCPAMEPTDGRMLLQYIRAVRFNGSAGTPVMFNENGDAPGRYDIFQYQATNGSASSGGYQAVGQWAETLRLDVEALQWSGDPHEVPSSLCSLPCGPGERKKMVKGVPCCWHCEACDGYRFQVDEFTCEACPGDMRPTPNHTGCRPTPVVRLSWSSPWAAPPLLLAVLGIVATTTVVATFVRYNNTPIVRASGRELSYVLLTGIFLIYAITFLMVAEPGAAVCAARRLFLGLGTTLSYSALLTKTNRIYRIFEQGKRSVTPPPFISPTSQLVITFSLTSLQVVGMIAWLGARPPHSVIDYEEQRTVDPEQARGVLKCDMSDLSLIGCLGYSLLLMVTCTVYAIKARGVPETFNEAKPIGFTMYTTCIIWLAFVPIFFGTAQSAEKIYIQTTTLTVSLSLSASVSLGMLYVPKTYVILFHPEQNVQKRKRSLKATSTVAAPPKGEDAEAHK
T4 sequence (Q14833 whole entry): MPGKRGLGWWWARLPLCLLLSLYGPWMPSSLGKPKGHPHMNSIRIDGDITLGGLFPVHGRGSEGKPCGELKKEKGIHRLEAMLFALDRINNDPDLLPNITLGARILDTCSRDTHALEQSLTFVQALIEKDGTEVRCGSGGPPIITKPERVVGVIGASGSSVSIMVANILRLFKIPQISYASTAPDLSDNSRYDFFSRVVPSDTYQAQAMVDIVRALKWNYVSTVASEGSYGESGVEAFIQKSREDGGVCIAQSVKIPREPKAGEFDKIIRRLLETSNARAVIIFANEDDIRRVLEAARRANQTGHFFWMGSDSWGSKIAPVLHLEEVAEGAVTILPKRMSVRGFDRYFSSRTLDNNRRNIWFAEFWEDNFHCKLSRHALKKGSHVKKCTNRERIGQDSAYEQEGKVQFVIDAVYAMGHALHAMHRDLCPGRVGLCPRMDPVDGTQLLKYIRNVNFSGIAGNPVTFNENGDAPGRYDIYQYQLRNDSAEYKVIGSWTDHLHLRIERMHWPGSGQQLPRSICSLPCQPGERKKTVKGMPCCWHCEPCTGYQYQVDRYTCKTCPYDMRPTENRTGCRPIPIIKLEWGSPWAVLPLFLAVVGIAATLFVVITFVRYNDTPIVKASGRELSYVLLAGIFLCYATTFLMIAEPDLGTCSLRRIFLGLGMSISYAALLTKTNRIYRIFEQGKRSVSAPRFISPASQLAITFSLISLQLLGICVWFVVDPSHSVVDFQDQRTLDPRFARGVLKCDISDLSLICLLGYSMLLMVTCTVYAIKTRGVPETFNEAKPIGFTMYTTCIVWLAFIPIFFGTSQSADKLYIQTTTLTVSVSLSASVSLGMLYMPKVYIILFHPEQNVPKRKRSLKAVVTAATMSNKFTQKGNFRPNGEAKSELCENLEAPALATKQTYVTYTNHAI

| EC50 [1] | EC50 [2] | EC50 [3] | Compound | other results |
| --- | --- | --- | --- | --- |
| > 1000 µM | > 1000 µM | > 1000 µM | NC(CCCCC(=O)O)C(=O)O (stereo not drawn) | – |
| > 1000 µM | > 1000 µM | > 1000 µM | NC(CCCCCC(=O)O)C(=O)O (stereo not drawn) | – |
| > 1000 µM | > 1000 µM | > 1000 µM | Cc1o[nH]c(=O)c1CCCCC(N)C(=O)O (stereo not drawn) | – |
| > 1000 µM | > 1000 µM | 82 µM | Cc1onc(O)c1CCC(N)C(=O)O (stereo not drawn) | EC50 [11]: > 3000 µM |
| > 1000 µM | > 1000 µM | 410 µM | Cc1onc(O)c1CCCC(N)C(=O)O (stereo not drawn) | EC50 [11]: > 3000 µM |

Further lines, the compound ahead of its results:

| Compound | EC50 [1] | EC50 [2] | EC50 [3] | other results |
| --- | --- | --- | --- | --- |
| N[C@@H](CC(=O)O)C(=O)O [ASPARTIC ACID] | > 1000 µM | > 1000 µM | > 1000 µM | – |
| N[C@H](CC(=O)O)C(=O)O [D-ASPARTATE] | > 1000 µM | > 1000 µM | > 1000 µM | – |
| Cc1o[nH]c(=O)c1C(N)C(=O)O (stereo not drawn) | – | – | – | IC50 [4]: > 100 µM; EC50 [5]: > 1000 µM; EC50 [6]: > 1000 µM; IC50 (Glutamate NMDA receptor [7]): > 100 µM; EC50 (Glutamate NMDA receptor [8]): 12 µM; IC50 [9]: > 100 µM |
| Cc1onc(O)c1C[C@@H](N)C(=O)O | – | – | – | EC50 [5]: > 1000 µM; EC50 [6]: > 1000 µM; EC50 [10]: > 1000 µM |
| N[C@@H](CCCC(=O)O)C(=O)O [(S)-2-AMINOADIPIC ACID] | 35 µM | > 1000 µM | 140 µM | EC50 [11]: > 3000 µM |
| N[C@H](CCCC(=O)O)C(=O)O | > 1000 µM | > 1000 µM | > 1000 µM | – |
| Cc1onc(O)c1C[C@H](N)C(=O)O [(S)-AMPA] | – | – | – | EC50 [12]: > 3000 µM; EC50 [5]: 220 µM; EC50 [6]: > 1000 µM; EC50 [10]: > 1000 µM |
